Experimental data from different studies.
Lines come from different studies, so protocols differ.
Target: Serine/threonine-protein kinase STK11 (STK11, Homo sapiens, UniProt Q15831)
Residues used in one study (Q15831 1-433): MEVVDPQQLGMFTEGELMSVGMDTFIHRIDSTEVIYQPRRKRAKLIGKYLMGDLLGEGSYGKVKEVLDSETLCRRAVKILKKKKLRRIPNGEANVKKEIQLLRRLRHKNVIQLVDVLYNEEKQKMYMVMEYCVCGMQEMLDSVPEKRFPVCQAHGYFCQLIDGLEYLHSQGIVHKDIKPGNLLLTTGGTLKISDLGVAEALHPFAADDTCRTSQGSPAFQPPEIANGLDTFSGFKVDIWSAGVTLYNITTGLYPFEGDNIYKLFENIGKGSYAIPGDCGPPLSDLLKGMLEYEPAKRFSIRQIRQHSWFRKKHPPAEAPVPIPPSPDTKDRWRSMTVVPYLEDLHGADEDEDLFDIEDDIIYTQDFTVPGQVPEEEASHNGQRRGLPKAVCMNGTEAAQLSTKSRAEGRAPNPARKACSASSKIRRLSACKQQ

O=C(O)c1cc(-c2ccc(C3CCNCC3)cc2)c2ccc(-c3ccc(C(F)(F)F)cc3)cc2c1  remaining binding (cell-free assay, competition with immobilised ligand; 1 µM): 100%
c1cnn2ncc(-c3ccnc(N4CCC45COC5)n3)c2c1  remaining binding (binding; 1 µM): 84%
Cc1cc(NC(=O)c2cccc(S(F)(F)(F)(F)F)c2)cc(-n2ccn3nc(-c4cccnc4)cc23)c1  remaining binding (cell-free assay, competition with immobilised ligand; 1 µM): 100%
CCN1CCN(Cc2ccc(C(=O)Nc3ccc(C)c(Oc4ccc5c(c4)CC(=O)N5)c3)cc2C(F)(F)F)CC1  remaining binding (binding, competition with immobilised ligand; 1 µM): 100%
COc1ccnn2ncc(-c3ccnc(N(C)C)n3)c12  remaining binding (binding; 1 µM): 91%
Nc1ncc2c(n1)-c1c([nH]c3ccc(C#CC4CC4)cc13)CCCC2  remaining binding (binding, competition with immobilised ligand; 1 µM): 100%
N#Cc1ccccc1CSc1nnc2c(n1)[nH]c1ccccc12  remaining binding (binding, competition with immobilised ligand; 10 µM): 87%
Nc1c(C(=O)NCc2ccc(C(=O)NCCCC3CCCCC3)cc2)cnn1-c1ccccc1  remaining binding (cell-free assay, competition with immobilised ligand; 0.1 µM): 100%
CC(C)(C)c1ccc(-c2nc(CBr)nn2-c2cccc(O)c2)cc1  remaining binding (cell-free assay, competition with immobilised ligand; 10 µM): 100%
CN(CCCC(F)(F)F)c1nccc(-c2cnn3ncccc23)n1  remaining binding (binding; 1 µM): 100%
O=C(NCCCN1CCOCC1)c1ccc(Nc2ncc(Cl)c(-c3ccc(Cl)s3)n2)cc1  remaining binding (binding, competition with immobilised ligand; 1 µM): 0%
C[C@@H](c1ccc(-n2cnc3c(N)ncnc32)cc1)N1CCc2nn(C)c(Cc3ccccc3)c2C1=O  remaining binding (binding, competition with immobilised ligand; 0.1 µM): 100%
COc1cnc(Nc2cccc(S(N)(=O)=O)c2)nc1N1CCN(c2ccccc2)CC1  remaining binding (binding, competition with immobilised ligand; 1 µM): 82%
Cc1nc(C2CCN(C(=O)c3ccc(OC(F)(F)F)cc3N)CC2)c2ncc(N3CCN(C)CC3)cc2n1  remaining binding (cell-free assay, competition with immobilised ligand; 1 µM): 100%
C[C@H]1CCN(c2nccc(-c3cnn4ncccc34)n2)C1  remaining binding (binding; 1 µM): 80%
O=C(NCCCN1CCOCC1)c1ccc(Nc2nccc(-c3cc4ccccc4s3)n2)cc1  remaining binding (binding, competition with immobilised ligand; 1 µM): 3.9%
